# Laboratory results published in ChEMBL document CHEMBL1147694, “Synthesis and biological activity of conjugates between paclitaxel and the cell delivery vector penetratin” (Bioorg Med Chem Lett, 2006).
# What was measured:
# A549 [1] = assay: Antiproliferative activity against human A549 cell line by MTT assay after 72 hrs; assay type: functional, cell-based
# Summary of the method: (§1)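 Human tumour cells, MCF7 (breast) and A549 (lung), were exposed to test compounds for 72 h, and growth was read by MTT assay. IC50 is the concentration giving 50% growth inhibition, taken as the mean of three independent experiments.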
# [2] = Half life in tissue culture medium; assay type: ADME
# Summary of the method: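 Compounds were dissolved in DMEM with 10% foetal calf serum at 1 to 40 (concentration range) and incubated at 37 °C. Aliquots were withdrawn over time and analysed by RP-HPLC and mass spectrometry to give half-life. Analytical RP-HPLC used a MeCN gradient in water with 0.1% TFA over 20 min at 25 °C.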
# MCF7 [3] = assay: Antiproliferative activity against human MCF7 cell line by MTT assay after 1 hr; assay type: functional, cell-based; conditions: MCF7, 1 h
# Summary of the method: (§2)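 Cells were exposed to the conjugates for a short 1 h period, and viability was then quantified by MTT assay.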
# MCF7 [4] = assay: Antiproliferative activity against human MCF7 cell line by MTT assay after 72 hrs; assay type: functional, cell-based; summary of the method: as §1
# A549 [5] = assay: Antiproliferative activity against human A549 cell line by MTT assay after 1 hr; assay type: functional, cell-based; conditions: A549, 1 h; summary of the method: as §2
# [6] = Aqueous solubility of the compound; assay type: physicochemical
# [7] = Homo sapiens, A549, 72 h, read-out: IC50
# [8] = Homo sapiens, MCF7, 72 h, read-out: IC50
Molecule,IC50 (A549 [1]; [7]) [µM],half-life [2] [h],IC50 (MCF7 [3]) [µM],IC50 (MCF7 [4]; [8]) [µM],IC50 (A549 [5]) [µM],solubility [6] [µg/mL],IC50 (A549 [1]; a549),IC50 (MCF7 [4]; mcf7)
CC[C@H](C)[C@H](NC(=O)[C@H](CCCCN)NC(=O)[C@@H](NC(=O)[C@H](CCC(N)=O)NC(=O)[C@H](CCCN=C(N)N)NC(=O)CC(N)CSC1CC(=O)N(CCC(=O)O[C@@H](C(=O)O[C@@H]2C(C)=CC3[C@@H](OC(C)=O)C(=O)[C@@]4(C)[C@H]([C@H](OC(=O)c5ccccc5)[C@@]2(O)C3(C)C)[C@]2(OC(C)=O)CO[C@@H]2C[C@@H]4O)[C@@H](NC(=O)c2ccccc2)c2ccccc2)C1=O)[C@@H](C)CC)C(=O)N[C@@H](Cc1c[nH]c2ccccc12)C(=O)N[C@@H](Cc1ccccc1)C(=O)N[C@@H](CCC(N)=O)C(=O)N[C@@H](CC(N)=O)C(=O)N[C@@H](CCCN=C(N)N)C(=O)N[C@@H](CCCN=C(N)N)C(=O)N[C@@H](CCSC)C(=O)N[C@@H](CCCCN)C(=O)N[C@@H](Cc1c[nH]c2ccccc12)C(=O)N[C@@H](CCCCN)C(=O)N[C@@H](CCCCN)C(=O)O (stereo partly specified),0.27,,,,,,,
CSCC[C@H](NC(=O)[C@H](CCCN=C(N)N)NC(=O)[C@H](CCCN=C(N)N)NC(=O)CC(N)CSC1CC(=O)N(CCC(=O)O[C@@H](C(=O)O[C@@H]2C(C)=CC3[C@@H](OC(C)=O)C(=O)[C@@]4(C)[C@H]([C@H](OC(=O)c5ccccc5)[C@@]2(O)C3(C)C)[C@]2(OC(C)=O)CO[C@@H]2C[C@@H]4O)[C@@H](NC(=O)c2ccccc2)c2ccccc2)C1=O)C(=O)N[C@@H](CCCCN)C(=O)N[C@@H](Cc1c[nH]c2ccccc12)C(=O)N[C@@H](CCCCN)C(=O)N[C@@H](CCCCN)C(N)=O (stereo partly specified),< 0.015,> 8,0.325,< 0.015,0.043,> 10000,,
CC(=O)O[C@H]1C(=O)[C@@]2(C)[C@H]([C@H](OC(=O)c3ccccc3)[C@]3(O)C[C@H](OC(=O)[C@H](O)[C@@H](NC(=O)c4ccccc4)c4ccccc4)C(C)=C1C3(C)C)[C@]1(OC(C)=O)CO[C@@H]1C[C@@H]2O [PACLITAXEL],< 0.015,,0.043,< 0.015,0.028,< 10,,

# Now from value to molecule:
IC50 (A549 [1]; [7]) [µM],half-life [2] [h],IC50 (MCF7 [3]) [µM],IC50 (MCF7 [4]; [8]) [µM],IC50 (A549 [5]) [µM],solubility [6] [µg/mL],IC50 (A549 [1]; a549),IC50 (MCF7 [4]; mcf7),Molecule
< 0.015,> 8,0.202,< 0.017,0.618,,,,CC[C@H](C)[C@H](NC(=O)[C@H](CCCCN)NC(=O)[C@@H](NC(=O)[C@H](CCC(N)=O)NC(=O)[C@H](CCCN=C(N)N)NC(=O)CC(N)CSC1CC(=O)N(CCC(=O)O[C@@H](C(=O)O[C@@H]2C(C)=CC3[C@@H](OC(C)=O)C(=O)[C@@]4(C)[C@H]([C@H](OC(=O)c5ccccc5)[C@@]2(O)C3(C)C)[C@]2(OC(C)=O)CO[C@@H]2C[C@@H]4O)[C@@H](NC(=O)c2ccccc2)c2ccccc2)C1=O)[C@@H](C)CC)C(=O)N[C@@H](Cc1c[nH]c2ccccc12)C(=O)N[C@@H](Cc1ccccc1)C(=O)N[C@@H](CCC(N)=O)C(=O)N[C@@H](CC(N)=O)C(=O)N[C@@H](CCCN=C(N)N)C(=O)N[C@@H](CCCN=C(N)N)C(=O)N[C@@H](CCSC)C(=O)N[C@@H](CCCCN)C(=O)N[C@@H](Cc1c[nH]c2ccccc12)C(=O)N[C@@H](CCCCN)C(=O)N[C@@H](CCCCN)C(N)=O (stereo partly specified)
,,,,,,Not Active,Not Active,CC[C@H](C)[C@H](NC(=O)[C@H](CCCCN)NC(=O)[C@@H](NC(=O)[C@H](CCC(N)=O)NC(=O)[C@@H](N)CCCNC(=N)N)[C@@H](C)CC)C(=O)N[C@@H](Cc1c[nH]c2ccccc12)C(=O)N[C@@H](Cc1ccccc1)C(=O)N[C@@H](CCC(N)=O)C(=O)N[C@@H](CC(N)=O)C(=O)N[C@@H](CCCNC(=N)N)C(=O)N[C@@H](CCCNC(=N)N)C(=O)N[C@@H](CCSC)C(=O)N[C@@H](CCCCN)C(=O)N[C@@H](Cc1c[nH]c2ccccc12)C(=O)N[C@@H](CCCCN)C(=O)N[C@@H](CCCCN)C(N)=O [PENETRATIN]
,,,,,,Not Active,Not Active,H-RRMKWKK-NH2
